Experiments:
Rattus norvegicus = organism: Rattus norvegicus; experiment: In vitro inhibition of AMPA activated current in xenopus oocytes expressing rat cerebral cortex poly(A)+ RNA.; type: functional
Summary of the method: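 Two-electrode voltage clamp, holding -70 mV, of Xenopus oocytes injected with ~25 ng rat cerebral cortex poly(A)+ RNA, superfused in Ringer. Baseline current from 10 μM AMPA. Antagonist at increasing concentrations preapplied ~30 s, then coapplied with 10 μM AMPA. IC50 from four-parameter logistic fit to pooled data of 3–4 experiments, mean ± SEM.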

Mus musculus = experiment: In vivo anticonvulsant activity in mouse determined by maximum electroshock induced seizure (MES) assay; type: functional
Summary of the method: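 Male NSA mice; compound in 10% Tween-80/water, iv, 5 min before test. Corneal electrodes deliver 50 mA, 60 pulses/s, 0.8-ms pulse width, 1-s d.c. Protection means no tonic hindlimb extension >90° within 30 s. Screened at 10 mg/kg (n = 8), then 4–5 doses (n = 15–24/dose). ED50 with 95% CI by Litchfield–Wilcoxon.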

| IC50 (Rattus norvegicus) [µM] | Compound | ED50 (Mus musculus) [mg/kg] |
| --- | --- | --- |
| 23 | COc1ccc(C2=NNC(=O)Cc3cc4c(cc32)OCO4)cc1 | – |
| 15 | Cc1ccc(C2=NNC(=O)Cc3cc4c(cc32)OCO4)cc1 | 16 |
| 62 | O=C1Cc2cc3c(cc2C(c2ccc(F)cc2)=NN1)OCO3 | > 10 |
| 56 | O=C1Cc2cc3c(cc2C(c2ccc([N+](=O)[O-])cc2)=NN1)OCO3 | > 10 |

More lines, now with the values behind:

| Compound | IC50 (Rattus norvegicus) [µM] | ED50 (Mus musculus) [mg/kg] |
| --- | --- | --- |
| O=C1Cc2cc3c(cc2C(c2ccccc2)=NN1)OCO3 | 21 | 12.9 |
| Nc1ccc(C2=NNC(=O)Cc3cc4c(cc32)OCO4)cc1 | 2.7 | 2.8 |
| CC1=NN=C(c2ccc(N)cc2)c2cc3c(cc2C1)OCO3 [GYKI-52466] | 6.9 | 4.6 |
| COc1cc2c(cc1OC)C(c1ccc(N)cc1)=NNC(=O)C2 | 180 | > 10 |

Reference: ChEMBL document CHEMBL1131020, “Synthesis of 7,8-(methylenedioxy)-1-phenyl-3,5-dihydro-4H-2, 3-benzodiazepin-4-ones as novel and potent noncompetitive AMPA receptor antagonists” (J Med Chem, 1998)
